Test results: ChEMBL document CHEMBL3808325, “Discovery and Optimization of Macrocyclic Quinoxaline-pyrrolo-dihydropiperidinones as Potent Pim-1/2 Kinase Inhibitors” (ACS Med Chem Lett, 2016)
Converted amounts (≈) assume the structure as drawn.

System: not listed separately
Test: Volume of distribution at steady state in Sprague-Dawley rat at 1 mg/kg, iv
Type: ADME, organism-based
Conditions: in vivo, read-out: Vdss
Outline: (§1)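 Pharmacokinetics in male Sprague–Dawley rats. Clearance also expressed as a percentage of liver blood flow. Oral bioavailability determined.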

| Compound | Vd [L/kg] |
| --- | --- |
| C/C1=C\C[C@H]2CNC(=O)c3cc([nH]c32)-c2cccc3nc(C)c(nc23)NC1 | 3.1 |

System: not listed separately
Test: Half life in Sprague-Dawley rat at 2 mg/kg, iv
Type: ADME, organism-based
Conditions: in vivo
Outline: as §1

| Compound | half-life [h] |
| --- | --- |
| C/C1=C/C[C@H]2CNC(=O)c3cc([nH]c32)-c2cccc3nc(C)c(nc23)NC1 | 6.1 |

System: not listed separately
Test: Equilibrium solubility of compound in PBS by HPLC analysis
Type: physicochemical
Conditions: not given

| Compound | solubility thermodynamic [µM] |
| --- | --- |
| Cc1nc2cccc3c2nc1N[C@@H](C)/C=C/C[C@H]1CNC(=O)c2cc-3[nH]c21 | < 5 |
| C/C1=C\C[C@H]2CNC(=O)c3cc([nH]c32)-c2cccc3nc(C)c(nc23)NC1 | 27 (≈ 9.7 µg/mL) |
| Cc1nc2cccc3c2nc1N[C@@H](C)CCC[C@H]1CNC(=O)c2cc-3[nH]c21 | < 5 |
| Cc1nc2cccc3c2nc1NC[C@H](C)CC[C@H]1CNC(=O)c2cc-3[nH]c21 | < 5 |
| Cc1nc2cccc3c2nc1NC[C@@H](C)CC[C@H]1CNC(=O)c2cc-3[nH]c21 | < 5 |
| Cc1nc2cccc3c2nc1NC/C=C/C[C@H]1CNC(=O)c2cc-3[nH]c21 | < 5 |
| C/C1=C/C[C@H]2CNC(=O)c3cc([nH]c32)-c2cccc3nc(C)c(nc23)NC1 | 23 (≈ 8.27 µg/mL) |
| Cc1nc2cccc3c2nc1N[C@H](C)/C=C/C[C@H]1CNC(=O)c2cc-3[nH]c21 | < 5 |
| Cc1nc2cccc3c2nc1NC/C=C\C[C@H]1CNC(=O)c2cc-3[nH]c21 | < 5 |
| Cc1nc2cccc3c2nc1NCCCC[C@H]1CNC(=O)c2cc-3[nH]c21 | 7 (≈ 2.43 µg/mL) |
| Cc1nc2cccc3c2nc1N[C@H](C)CCC[C@H]1CNC(=O)c2cc-3[nH]c21 | < 5 |

Biological target: Serine/threonine-protein kinase PIM (Homo sapiens, UniProt P11309+Q9P1W9+Q86V86)
Test: Inhibition of Pim1/2 in human KMS-12-BM cells assessed as phosphorylation of full-length BAD protein at Ser-112 incubated for 110 mins by flow cytometric analysis in presence of 20% FBS
Type: cell-based
Conditions: not given
Outline: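 Cell assay in KMS-12-BM, a multiple myeloma line with relatively high endogenous Pim-1/2. Pim-dependent phosphorylation of full-length endogenous BAD at Ser-112 measured.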

| Compound | IC50 [nM] |
| --- | --- |
| Cc1nc2cccc3c2nc1N[C@@H](C)/C=C/C[C@H]1CNC(=O)c2cc-3[nH]c21 | 26 |
| C/C1=C\C[C@H]2CNC(=O)c3cc([nH]c32)-c2cccc3nc(C)c(nc23)NC1 | 16 |
| Cc1nc2cccc3c2nc1N[C@@H](C)CCC[C@H]1CNC(=O)c2cc-3[nH]c21 | 40 |
| Cc1nc2cccc3c2nc1NC[C@H](C)CC[C@H]1CNC(=O)c2cc-3[nH]c21 | 25 |
| Cc1nc2cccc3c2nc1NC/C=C\C[C@@H]1CNC(=O)c2cc-3[nH]c21 | 370 |
| Cc1nc2cccc3c2nc1NC[C@@H](C)CC[C@H]1CNC(=O)c2cc-3[nH]c21 | 37 |
| Cc1nc2cccc3c2nc1NCCCC[C@@H]1CNC(=O)c2cc-3[nH]c21 | 100 |
| Cc1nc2cccc3c2nc1NC/C=C/C[C@H]1CNC(=O)c2cc-3[nH]c21 | 106 |
| C/C1=C/C[C@H]2CNC(=O)c3cc([nH]c32)-c2cccc3nc(C)c(nc23)NC1 | 14 |
| Cc1nc2cccc3c2nc1NC/C=C/C[C@@H]1CNC(=O)c2cc-3[nH]c21 | 880 |
| Cc1nc2cccc3c2nc1N[C@H](C)/C=C/C[C@H]1CNC(=O)c2cc-3[nH]c21 | 20 |
| Cc1nc2cccc3c2nc1NC/C=C\C[C@H]1CNC(=O)c2cc-3[nH]c21 | 21 |
| Cc1nc2cccc3c2nc1NCCCC[C@H]1CNC(=O)c2cc-3[nH]c21 | 20 |
| Cc1nc2cccc3c2nc1N[C@H](C)CCC[C@H]1CNC(=O)c2cc-3[nH]c21 | 37 |
| Cc1nc2cccc(-c3cc4c([nH]3)CCNC4=O)c2nc1Nc1ccccc1 | 184 |

System: not listed separately
Test: Drug metabolism in rat liver microsomes assessed as compound turnover at 1 uM incubated for 30 mins
Type: ADME
Conditions: read-out: Drug metabolism

| Compound | metabolised at 0.5 h, 1 µM [%] |
| --- | --- |
| C/C1=C\C[C@H]2CNC(=O)c3cc([nH]c32)-c2cccc3nc(C)c(nc23)NC1 | 45 |
| C/C1=C/C[C@H]2CNC(=O)c3cc([nH]c32)-c2cccc3nc(C)c(nc23)NC1 | 42 |

Biological target: Serine/threonine-protein kinase pim-1 (Homo sapiens, UniProt P11309)
Test: Inhibition of human full-length Pim1 expressed in Escherichia coli assessed as phosphorylation of biotinylated BAD peptide at Ser-112 preincubated for 30 mins followed by substrate addition measured after 1 hr by HTRF assay
Conditions: not given

Sequence of Serine/threonine-protein kinase pim-1 (P11309 whole entry): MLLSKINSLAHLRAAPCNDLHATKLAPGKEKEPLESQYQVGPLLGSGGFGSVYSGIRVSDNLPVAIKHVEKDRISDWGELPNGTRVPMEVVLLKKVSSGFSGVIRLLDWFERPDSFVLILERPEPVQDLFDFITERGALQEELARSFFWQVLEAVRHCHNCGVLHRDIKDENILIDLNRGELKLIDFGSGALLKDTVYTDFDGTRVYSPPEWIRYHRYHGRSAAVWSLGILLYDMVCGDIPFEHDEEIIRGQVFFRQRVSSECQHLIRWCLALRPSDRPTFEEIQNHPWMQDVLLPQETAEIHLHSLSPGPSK

| Compound | IC50 [nM] |
| --- | --- |
| Cc1nc2cccc3c2nc1N[C@@H](C)/C=C/C[C@H]1CNC(=O)c2cc-3[nH]c21 | 0.6 |
| C/C1=C\C[C@H]2CNC(=O)c3cc([nH]c32)-c2cccc3nc(C)c(nc23)NC1 | 0.1 |
| Cc1nc2cccc3c2nc1N[C@@H](C)CCC[C@H]1CNC(=O)c2cc-3[nH]c21 | 1 |
| Cc1nc2cccc3c2nc1NC[C@H](C)CC[C@H]1CNC(=O)c2cc-3[nH]c21 | 0.5 |
| Cc1nc2cccc3c2nc1NC/C=C\C[C@@H]1CNC(=O)c2cc-3[nH]c21 | 2 |
| Cc1nc2cccc3c2nc1NC[C@@H](C)CC[C@H]1CNC(=O)c2cc-3[nH]c21 | 0.3 |
| Cc1nc2cccc3c2nc1NCCCC[C@@H]1CNC(=O)c2cc-3[nH]c21 | 0.4 |
| Cc1nc2cccc3c2nc1NC/C=C/C[C@H]1CNC(=O)c2cc-3[nH]c21 | 1 |
| C/C1=C/C[C@H]2CNC(=O)c3cc([nH]c32)-c2cccc3nc(C)c(nc23)NC1 | 0.4 |
| Cc1nc2cccc3c2nc1NC/C=C/C[C@@H]1CNC(=O)c2cc-3[nH]c21 | 1 |
| Cc1nc2cccc3c2nc1N[C@H](C)/C=C/C[C@H]1CNC(=O)c2cc-3[nH]c21 | 0.3 |
| Cc1nc2cccc3c2nc1NC/C=C\C[C@H]1CNC(=O)c2cc-3[nH]c21 | 0.06 |
| CCCCNc1nc2c(-c3cc4c([nH]3)CCNC4=O)cccc2nc1C | 3 |
| Cc1nc2cccc3c2nc1NCCCC[C@H]1CNC(=O)c2cc-3[nH]c21 | 0.07 |
| Cc1nc2cccc3c2nc1N[C@H](C)CCC[C@H]1CNC(=O)c2cc-3[nH]c21 | 0.1 |
| Cc1nc2cccc(-c3cc4c([nH]3)CCNC4=O)c2nc1Nc1ccccc1 | 3 |

System: not listed separately
Test: Half life in Sprague-Dawley rat at 1 mg/kg, iv
Type: ADME, organism-based
Conditions: in vivo
Outline: as §1

| Compound | half-life [h] |
| --- | --- |
| C/C1=C\C[C@H]2CNC(=O)c3cc([nH]c32)-c2cccc3nc(C)c(nc23)NC1 | 2.8 |

System: not listed separately
Test: Clearance in Sprague-Dawley rat at 1 mg/kg, iv
Type: ADME, organism-based
Conditions: in vivo
Outline: as §1

| Compound | clearance [mL/min/kg] |
| --- | --- |
| C/C1=C\C[C@H]2CNC(=O)c3cc([nH]c32)-c2cccc3nc(C)c(nc23)NC1 | 40 |

System: not listed separately
Test: Drug metabolism in human liver microsomes assessed as compound turnover at 1 uM incubated for 30 mins
Type: ADME
Conditions: read-out: Drug metabolism

| Compound | metabolised at 0.5 h, 1 µM [%] |
| --- | --- |
| C/C1=C\C[C@H]2CNC(=O)c3cc([nH]c32)-c2cccc3nc(C)c(nc23)NC1 | 45 |
| C/C1=C/C[C@H]2CNC(=O)c3cc([nH]c32)-c2cccc3nc(C)c(nc23)NC1 | 17 |

System: not listed separately
Test: Apparent permeability in pig LLC-PK1 cells at 5 uM
Type: ADME, cell-based, Sus scrofa
Conditions: not given

| Compound | Papp at 5 µM [×10⁻⁶ cm/s] |
| --- | --- |
| C/C1=C\C[C@H]2CNC(=O)c3cc([nH]c32)-c2cccc3nc(C)c(nc23)NC1 | 33 |
| C/C1=C/C[C@H]2CNC(=O)c3cc([nH]c32)-c2cccc3nc(C)c(nc23)NC1 | 40 |

System: not listed separately
Test: Oral bioavailability in Sprague-Dawley rat at 5 mg/kg
Type: ADME, organism-based
Conditions: in vivo
Outline: as §1

| Compound | bioavailability [%] |
| --- | --- |
| C/C1=C\C[C@H]2CNC(=O)c3cc([nH]c32)-c2cccc3nc(C)c(nc23)NC1 | 35 |
| C/C1=C/C[C@H]2CNC(=O)c3cc([nH]c32)-c2cccc3nc(C)c(nc23)NC1 | 17 |

System: not listed separately
Test: Volume of distribution at steady state in Sprague-Dawley rat at 2 mg/kg, iv
Type: ADME, organism-based
Conditions: in vivo, read-out: Vdss
Outline: as §1

| Compound | Vd [L/kg] |
| --- | --- |
| C/C1=C/C[C@H]2CNC(=O)c3cc([nH]c32)-c2cccc3nc(C)c(nc23)NC1 | 1.8 |

System: not listed separately
Test: Clearance in Sprague-Dawley rat at 2 mg/kg, iv
Type: ADME, organism-based
Conditions: in vivo
Outline: as §1

| Compound | clearance [mL/min/kg] |
| --- | --- |
| C/C1=C/C[C@H]2CNC(=O)c3cc([nH]c32)-c2cccc3nc(C)c(nc23)NC1 | 15.8 |

System: not listed separately
Test: Protein binding in rat assessed as as fraction unbound at 5 uM by rapid equilibrium dialysis method
Type: ADME
Conditions: plasma

| Compound | fraction unbound at 5 µM |
| --- | --- |
| C/C1=C\C[C@H]2CNC(=O)c3cc([nH]c32)-c2cccc3nc(C)c(nc23)NC1 | 0.0071 |
| C/C1=C/C[C@H]2CNC(=O)c3cc([nH]c32)-c2cccc3nc(C)c(nc23)NC1 | 0.016 |

Biological target: Serine/threonine-protein kinase pim-2 (Homo sapiens, UniProt Q9P1W9)
Test: Inhibition of human full-length Pim2 expressed in Escherichia coli assessed as phosphorylation of biotinylated BAD peptide at Ser 112 preincubated for 30 mins followed by substrate addition measured after 1 hr by HTRF assay
Conditions: not given
Outline: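 Cell-free kinase assay using recombinant Pim-1 or Pim-2. Read-out is phosphorylation of a short BAD peptide sequence spanning Ser-112.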

Sequence of Serine/threonine-protein kinase pim-2 (Q9P1W9 whole entry): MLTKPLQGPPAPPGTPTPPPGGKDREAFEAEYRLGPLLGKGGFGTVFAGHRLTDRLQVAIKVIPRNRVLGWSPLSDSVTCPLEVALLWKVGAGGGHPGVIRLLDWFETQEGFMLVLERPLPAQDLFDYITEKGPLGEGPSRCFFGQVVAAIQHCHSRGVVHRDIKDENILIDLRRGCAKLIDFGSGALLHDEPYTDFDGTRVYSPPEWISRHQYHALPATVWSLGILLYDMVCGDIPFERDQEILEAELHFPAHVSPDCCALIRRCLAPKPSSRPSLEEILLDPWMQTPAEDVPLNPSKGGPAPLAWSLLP

| Compound | IC50 [nM] |
| --- | --- |
| Cc1nc2cccc3c2nc1N[C@@H](C)/C=C/C[C@H]1CNC(=O)c2cc-3[nH]c21 | 0.3 |
| C/C1=C\C[C@H]2CNC(=O)c3cc([nH]c32)-c2cccc3nc(C)c(nc23)NC1 | 0.08 |
| Cc1nc2cccc3c2nc1N[C@@H](C)CCC[C@H]1CNC(=O)c2cc-3[nH]c21 | 0.4 |
| Cc1nc2cccc3c2nc1NC[C@H](C)CC[C@H]1CNC(=O)c2cc-3[nH]c21 | 0.4 |
| CCCNc1nc2c(-c3cc4c([nH]3)CCNC4=O)cccc2nc1C | 2 |
| Cc1nc2cccc3c2nc1NC/C=C\C[C@@H]1CNC(=O)c2cc-3[nH]c21 | 1 |
| Cc1nc2cccc3c2nc1NC[C@@H](C)CC[C@H]1CNC(=O)c2cc-3[nH]c21 | 0.3 |
| Cc1nc2cccc3c2nc1NCCCC[C@@H]1CNC(=O)c2cc-3[nH]c21 | 0.2 |
| Cc1nc2cccc3c2nc1NC/C=C/C[C@H]1CNC(=O)c2cc-3[nH]c21 | 0.5 |
| C/C1=C/C[C@H]2CNC(=O)c3cc([nH]c32)-c2cccc3nc(C)c(nc23)NC1 | 0.2 |
| Cc1nc2cccc3c2nc1NC/C=C/C[C@@H]1CNC(=O)c2cc-3[nH]c21 | 1 |
| Cc1nc2cccc3c2nc1N[C@H](C)/C=C/C[C@H]1CNC(=O)c2cc-3[nH]c21 | 0.05 |
| Cc1nc2cccc3c2nc1NC/C=C\C[C@H]1CNC(=O)c2cc-3[nH]c21 | 0.07 |
| CCCCNc1nc2c(-c3cc4c([nH]3)CCNC4=O)cccc2nc1C | 2 |
| Cc1nc2cccc3c2nc1NCCCC[C@H]1CNC(=O)c2cc-3[nH]c21 | 0.05 |
| Cc1nc2cccc3c2nc1N[C@H](C)CCC[C@H]1CNC(=O)c2cc-3[nH]c21 | 0.2 |
| Cc1nc2cccc(-c3cc4c([nH]3)CCNC4=O)c2nc1Nc1ccccc1 | 2 |
